Cytotoxicity data for 96 molecules are collected here from ChEMBL document CHEMBL4513216, “Probing the Open Global Health Chemical Diversity Library for Multistage-Active Starting Points for Next-Generation Antimalarials” (ACS Infect Dis, 2020).

The nature of the data set: Toxicity liver stage against HepG2, at 10uM. The format is cell-based. On the set-up: test concentration 10 uM, cell line HepG2-A16-CD81EGFP. The following applies: human, HepG2-A16-CD81EGFP cells; read-out: INHIBITION
In a few lines:
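Uninfected HepG2-A16-CD81EGFP cells, 3 × 10^3 per well, 1536-well, plated on prespotted compound at 10 μM final, parasite-free screening media added to match infected plates; puromycin 10 μM positive, DMSO 0.5% negative; run in parallel with 48 h PbLuc assay at 37 °C, 5% CO2; viability by CellTiter-Glo luminescence, normalized to controls.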
`CCN1CC(=O)NCC12CCN(C(=O)c1ccno1)C2` (stereo unspecified): the cytotoxicity at 10 µM is -2.75%. The figure for `Cc1nn(C)c(C)c1NC(=O)CNC(c1ccccc1)C1CCC1` (stereo unspecified) is 1.44%; for `Cn1c(Cn2cccn2)nnc1C1CCCN(c2ccncc2)C1` (stereo unspecified) it is -14.2%; for `O=C(c1ccc2cc[nH]c2c1)N1CCCN(Cc2cscn2)CC1` it is -31.7%.

In the case of `Cc1cc(Cl)c2c(c1)C1(NC(=O)c3cccnc3N1)C(=O)N2` (stereo unspecified), the cytotoxicity at 10 µM is 4.97%. The figure for `Cc1occc1C(=O)N1C[C@@H](C(=O)N2CCCCO2)C[C@H]2OCC[C@H]21` is 12.1%; for `O=C(Nc1ccccc1)N1CCc2nc(C(=O)N3CCCC3)sc2CC1` it is 11.3%; for `CC(=O)Nn1ccc2c(nnc3c(-c4ccccc4)cnn32)c1=O` it is 3.06%.

On to `CC(NC(=O)N1CCNC(=O)CC1)c1ccc(OC(F)F)cc1` (stereo unspecified), for which the cytotoxicity at 10 µM was found to be 11.6%. With `COC(=O)c1ccc(S(=O)(=O)N2CCCn3ncnc32)s1` the figure was 19.8%; with `Cc1cccc(CN2CC[C@H]3[C@H]2CCN3C(=O)c2cnn(C)c2)n1`, 14.4%. With `Cc1cccc(CN2CC3(CCN(Cc4ccoc4)CC3)OCC2=O)n1` the figure was -3.18%; with `Cn1cc(Br)c(=O)c(NS(=O)(=O)c2ccc(F)cc2)c1`, -8.87%. With `c1cncc(CN2CCn3cc(Cn4cccn4)nc3C2)c1` the figure was 4.93%. Take `Cc1cccc(C(=O)NCc2ccc(S(N)(=O)=O)cc2)n1`: the cytotoxicity at 10 µM is -4.25%. On to `COc1ccc2c(C)c(C(=O)NCCCc3csc(N)n3)oc2c1`, for which the cytotoxicity at 10 µM was found to be 2.58%. With `O=C(O)CNC(=O)Cc1csc(-c2cccc(Cl)c2)n1` the figure was 4.32%. With `O=C(NC[C@H]1OC[C@@H](NC2COC2)[C@@H]1O)C1CCCC1` the figure was -3.11%; with `CC(C)C(Sc1ccccc1)C(=O)N(C)Cc1nnc2n1CCC2` (stereo unspecified), -12.5%; with `CN(Cc1ccc(F)cc1)C(=O)NCc1nnc2n1CCC2`, -17.8%. With `CC(=O)NC1(C(=O)N2CCCN(c3cccnn3)CC2)CCCCC1` the figure was 8.15%; with `CS(=O)(=O)N[C@@H]1CCO[C@]2(CCN(C(=O)c3cnccn3)C2)C1`, 1.98%. `O=C1CC(c2ccccc2)C2(CCN(Cc3ccccn3)CC2)N1` (stereo unspecified): the cytotoxicity at 10 µM came to 3.91%. With `O=C(CCN1CCN(c2ccc3nncn3n2)CC1)N1CCCCC1` the figure was -6.73%; with `CN(C)c1cc(C(=O)N2CCN(c3cc(C#N)ccn3)CC2)ccn1`, -9.27%. In the case of `COCC1CN(CCc2ccc(OC)c(OC)c2)Cc2c1cnn2C` (stereo unspecified), the cytotoxicity at 10 µM was -105%. As for `Cc1cc(C)n(C2CN(CC(=O)N(C)Cc3ccc(C)o3)C2)n1`, the cytotoxicity at 10 µM was -6.24%. The figure for `COc1c(C)cnc(CSc2nnc(C)s2)c1C` is -4.66%. With `COCCCN1C(=O)CC[C@H]2CN(Cc3ccc4occc4c3)CC[C@H]21` the figure was 8.98%; with `O=C(NCCNc1ncccn1)N1CCSCC1`, -8.26%; with `COc1ccc(CCCC(=O)N2CCCC(n3cccn3)C2)cc1` (stereo unspecified), -7.36%. With `CC(=O)N1CCC(C(=O)NCCN2CCCCC2)CC1` the figure was -5.04%; with `O=C(c1c[nH]c(=O)[nH]c1=O)N1CCCC(c2cnccn2)C1` (stereo unspecified), -3.58%; with `CCOC(=O)NCC(=O)Nc1nc2ccccc2n1C(C)(C)C`, -4.62%. Turning to `CCn1nc(C)c(NC(=O)c2cc(NC(=O)C3CC3)n(C)n2)c1C`, the cytotoxicity at 10 µM was -0.916%. `Cc1cc(N2CCC3(CCC(=O)N(CCCO)C3)CC2)nc(N(C)C)n1`: the cytotoxicity at 10 µM is -0.116%. The figure for `CCCNC(=O)c1ccc(S(=O)(=O)NCC2(COC)CCCC2)cc1` is -31.2%; for `Cc1nc(C(C)(C)NCc2ncc(C(C)C)o2)sc1C` it is 6.32%. The figure for `COc1c(C2CCCN2Cc2nc(C)c(C)o2)c(C)nn1C` (stereo unspecified) is -2%; for `Cn1cc(C(=O)N2CCCC2c2ccc3c(c2)OCO3)ccc1=O` (stereo unspecified) it is -14.8%; for `Cc1ccc(C(N)=O)cc1NCCOc1cccc(C#N)c1` it is 2.87%. With `Cn1nc2c(cc1=O)CN(Cc1ccc(-n3cccn3)cc1)CC2` the figure was -141%; with `CC(C)c1cc(NC(=O)c2ccncc2)[nH]n1`, -0.396%; with `CN(C)Cc1n[nH]c2c1CCN(Cc1cccs1)C2`, 1.63%. Consider `CN(C)c1ncccc1CNC(=O)N1CCCC1CN1CCCC1` (stereo unspecified), for which the cytotoxicity at 10 µM is -12.4%. With `CC(C)(C)c1ccc(S(=O)(=O)CCN2CCNC(=O)CC2)cc1` the figure was -5.41%; with `CCS(=O)(=O)c1ncc(CN(C)Cc2ccccc2OC)n1CCOC`, -2.23%; with `COc1ccccc1NC(=O)Cn1c(=O)nc(N)c2cc(C)sc21`, 3.45%. With `CC(C)OCc1ncn2c1CN(Cc1cnn(C)c1)CCC2` the figure was 6.13%. With `CC(=O)N1CCCC(c2ccc(N3CCOCC3)cn2)C1` (stereo unspecified) the figure was -18.9%.

Consider `CC(C)c1ccc(CC2(C)Cc3cc(CC(=O)O)ccc3O2)cc1` (stereo unspecified), for which the cytotoxicity at 10 µM came out at 6.65%. The figure for `COc1ccc(CN[C@@H]2CO[C@H](CNC(=O)NC(C)C)[C@H]2O)cc1` is -4.7%; for `Cc1ccccc1C(=O)NC1CCN(c2cnn(C)c2)C1=O` (stereo unspecified) it is 4.19%; for `CC(C)CC(=O)N1CCCC1c1cc(CO)[nH]n1` (stereo unspecified) it is 3.05%. For the molecule `Cc1ncc2c(n1)CN(Cc1nc(-c3ccsc3)no1)CC2`, the cytotoxicity at 10 µM was -1.33%. The figure for `COC(=O)C(NC(=O)C1CCC1)c1cc(F)ccc1F` (stereo unspecified) is 5.54%; for `CCc1nnc2n1CC(CNCC1CCCC1)CC2` (stereo unspecified) it is -3.98%; for `c1ccc2c(c1)OCCCC2NCc1nnc2n1CCCCC2` (stereo unspecified) it is -0.044%. With `CCc1ccc(CN(Cc2ccco2)C(C)C(C)C)nc1` (stereo unspecified) the figure was -13.5%; with `Cc1nc[nH]c1CN1CCN(C2CCOCC2)CC(C(N)=O)C1` (stereo unspecified), -19.5%; with `Cn1cc(N2CCC3(CCN(Cc4nccs4)C3)C2=O)cn1` (stereo unspecified), 3.76%. With `CC(=O)Nc1cc(-c2cccc(F)c2F)n[nH]1` the figure was -0.305%.

On to `CCc1ccc(CN2CCC3(CCCN(C(=O)N(C)C)C3)C2)o1` (stereo unspecified), for which the cytotoxicity at 10 µM came out at 7.07%. In the case of `CN(C)C(=O)N1CC2(CCNCC2)c2cc(Cl)ccc21`, the cytotoxicity at 10 µM is -69.8%.

Take `COc1ccc(-c2ccc(C3CNCCO3)nc2)cc1` (stereo unspecified): the cytotoxicity at 10 µM is -8.88%. With `CC(=O)N1CCN(C(=O)c2snnc2C)[C@H]2CS(=O)(=O)C[C@H]21` the figure was -0.145%; with `Cc1cc(C2CCCN2C(=O)c2cc3c(s2)CCC3)on1` (stereo unspecified), -13.4%. Take `Cc1cc(C(=O)N(CC2CCCO2)c2ccncc2)c(C)o1` (stereo unspecified): the cytotoxicity at 10 µM was -8.97%.

Take `CC(=O)N1CCCN(C(=O)c2ccc(Sc3ccccn3)cc2)CC1`: the cytotoxicity at 10 µM worked out at 10.9%.

Turning to `CN(CC(=O)NCCC#N)C(c1ccccc1)c1ccccc1`, the cytotoxicity at 10 µM was 6.51%. In the case of `Cn1cc(C(=O)CC2CCCN2C(=O)c2ccncc2F)cn1` (stereo unspecified), the cytotoxicity at 10 µM amounted to 0.555%. With `COCCN1CCC(CNC(=O)C2(c3ccccc3)CCOCC2)C1` (stereo unspecified) the figure was -5.87%; with `Cc1cc(CN(C)C(=O)c2cc3c([nH]c2=O)CCCC3=O)no1`, -3.59%; with `CC(C)c1noc(CN(CCC2CCCCC2)CC(N)=O)n1`, 2.94%. For `Cc1nc(CNCc2cccnc2Oc2ccc(C)c(F)c2F)c[nH]1`, the cytotoxicity at 10 µM worked out at 6.87%.

In the case of `Cc1cc(N2CCOC(CN)C2)nc(-c2ccccc2)n1` (stereo unspecified), the cytotoxicity at 10 µM was -3.26%. As for `CC1CCCN(C(=O)CCNS(=O)(=O)c2cccnc2)C1` (stereo unspecified), the cytotoxicity at 10 µM was -11%.

As for `Cc1nnc2n1CCN(C(=O)c1cnc(C3CC3)s1)C2`, the cytotoxicity at 10 µM was -5.19%. For the molecule `CSCC[C@H]1CN2CCC[C@H]2CN1Cc1cn(C)nc1C`, the cytotoxicity at 10 µM was -9.85%. With `CS(=O)(=O)NC[C@]12COC[C@H]1CN(C(=O)CCc1ccccc1)C2` the figure was -1.23%; with `Cn1cc(CN2CC[C@@H]3O[C@H](C(=O)N4CCOCC4)C[C@@H]32)cn1`, -8.08%. With `CCc1ccccc1C(=O)N1CCN(S(C)(=O)=O)[C@@H](C)C1` the figure was -8.72%. The figure for `CC(C)(CN1CCOCC1)CN1CCC(Cc2cccc(CO)c2)C1` (stereo unspecified) is -7.73%; for `Cc1nc(C)n(CC2CCCN(CCOc3ccccc3F)C2)n1` (stereo unspecified) it is -18.5%. In the case of `CN(CC(=O)N1CCc2[nH]c3ccc(F)cc3c2C1)CC1OCCO1`, the cytotoxicity at 10 µM was 6.19%. The figure for `CN(C)CCCNC(=O)c1ccccc1NC(=O)c1ccccc1Cl` is -0.986%; for `CN(C)c1cc2c(nn1)CCN(C(=O)C1COc3ccccc3C1)C2` (stereo unspecified) it is 14.3%.

As for `O=C(c1cccnc1-n1cncn1)N1CCc2ccccc2C1`, the cytotoxicity at 10 µM was -13.9%. With `CCC(=O)NCC(=O)Nc1ncc(I)cc1C` the figure was 5.4%; with `c1ccc(OC2COC3(CCN(CC4CC4)CC3)C2)nc1` (stereo unspecified), -75.2%; with `Cc1ccc([C@]2(O)CC[C@H]3CN(Cc4ccncc4)C[C@H]32)nc1`, -31.5%. With `Cc1ccccc1C(O)CNC(=O)Cc1ccc(F)cc1` (stereo unspecified) the figure was 5.8%; with `O=C(NC1CCC1)[C@H]1C[C@H]2CN(S(=O)(=O)c3ccccc3)C[C@@H]1O2`, -9.02%. With `CC(=O)NCCCNC(=O)N(C)C(C)Cc1ccc(Cl)cc1` (stereo unspecified) the figure was 0.866%; with `Cn1c(N)nnc1SCc1c(F)cccc1Br`, -43.2%; with `CSc1ccccc1NC(=O)C1CSc2ncc(C)c(=O)n2C1` (stereo unspecified), -1.31%.
